# Results pooled from the literature.
# Protocols differ between the studies behind these lines.
SMILES,cell line,assay,conditions,IC50 [µM]
CC(C)C[C@H](NC(=O)[C@H](Cc1ccccc1)NC(=O)c1cnccn1)B(O)O,OV56,"cell growth or viability, ATP luminescence",,0.011
C(=C\c1c[nH]c2ccccc12)/c1cc(/C=C/c2cccs2)[nH]n1,CHO-K1,"cell growth or viability, SRB",72 h,16.2
O=C(O)Cc1ccccc1Nc1c(Cl)cccc1Cl,RAW264.7,"IL-6 release, inhibitor",LPS-stimulated,10.2
COCCCN1C(/C=C/c2cccnc2)=CC(=O)CC1c1cccnc1 (stereo not shown),CHO-K1,"cell growth or viability, SRB",72 h,> 75
Cc1ccc2nc(-c3cccc(O)c3)[nH]c2c1,human Rhabdomyosarcoma cell,"cell growth or viability, MTT",48 h,19.3
COc1cc(/C=C/C(=O)CC(=O)/C=C/c2ccc(O)c(OC)c2)ccc1O,CHO-K1,"cell growth or viability, SRB",72 h,33.5
Fc1ccc(-c2nc3ccccc3n2Cc2ccccc2)cc1,human Rhabdomyosarcoma cell,"cell growth or viability, MTT",,28
COc1cc(/C=C/c2cc(/C=C/c3cccc4cnccc34)[nH]n2)ccc1O,CHO-K1,"cell growth or viability, MTT",72 h,8.4
CSc1ccc(-c2nc3ccc(C)cc3[nH]2)cc1,human Rhabdomyosarcoma cell,"cell growth or viability, MTT",48 h,39
COc1cc(/C=C/C(=O)CC(=O)/C=C/c2ccc(O)c(OC)c2)ccc1O,CHO-K1,"cell growth or viability, MTT",72 h,44.9
